# According to ChEMBL document CHEMBL1128256, “Synthesis, biological evaluation, and structure analysis of a series of new 1,5-anhydrohexitol nucleosides” (J Med Chem, 1995):
# Assays:
# [1] = tested on: E6SM; test: Tested for the minimum inhibitory concentration required to reduce herpes simplex virus type 2 (HSV-2) strain 196 induced cytopathogenicity by 50%.; assay type: functional; details: Homo sapiens
# Method in brief: (§1)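 Inhibition of virus-induced cytopathogenicity in human embryonic skin-muscle (E6SM) fibroblasts seeded in 96-well trays. Viruses were HSV-1 (KOS, F, McIntyre), TK- HSV-1 B2006, TK-/TK+ HSV-1 clinical isolate VMW-1837 and HSV-2 (G, 196, Lyons). […] MCC is the lowest concentration giving microscopically detectable alteration of normal cell morphology; highest concentration tested was 400 µg/mL.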
# [2] = tested on: E6SM; test: Tested for the minimum inhibitory concentration required to reduce herpes simplex virus type 2 (HSV-2) strain G induced cytopathogenicity by 50%.; assay type: functional; details: Homo sapiens; method in brief: as §1
# [3] = tested on: E6SM; test: Tested for the minimum inhibitory concentration required to reduce herpes simplex virus type 2 (HSV-2) strain Lyons induced cytopathogenicity by 50%.; assay type: functional; details: Homo sapiens; method in brief: as §1
# [4] = tested on: E6SM; test: Tested for the minimum inhibitory concentration required to reduce herpes simplex virus type 1 (HSV-1) strain F induced cytopathogenicity by 50%.; assay type: functional; details: Homo sapiens; method in brief: as §1
# [5] = tested on: E6SM; test: Tested for the minimum inhibitory concentration required to reduce herpes simplex virus type 1 (HSV-1) strain KOS induced cytopathogenicity by 50%.; assay type: functional; details: Homo sapiens; method in brief: as §1
# [6] = tested on: E6SM; test: Tested for the minimum inhibitory concentration required to reduce herpes simplex virus type 1 (HSV-1) strain McIntyre induced cytopathogenicity by 50%.; assay type: functional; details: Homo sapiens; method in brief: as §1
# [7] = tested on: E6SM; test: Tested for the minimum inhibitory concentration required to reduce herpes simplex virus type 1 (TK+ / TK- HSV-1) strain VMW-1837 induced cytopathogenicity by 50%.; assay type: functional; details: Homo sapiens; method in brief: as §1
# [8] = tested on: E6SM; test: Tested for the minimum cytotoxic concentration required to cause a microscopically detectable alteration of normal cell morphology in human embryonic skin muscle (E6SM) fibroblast cell cultures.; assay type: functional; method in brief: as §1
# [9] = tested on: E6SM; test: Tested for the minimum inhibitory concentration required to reduce thymidine kinase deficient herpes simplex virus type 1 (TK- HSV-1) strain B2006 induced cytopathogenicity by 50%.; assay type: functional; details: Homo sapiens; method in brief: as §1
# [10] = tested on: HEL; test: Tested for the cytotoxic concentration, required to reduce cell growth by 50% in human embryonic lung (HEL) cells.; assay type: functional
# Method in brief: (§2)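 Virus plaque formation assay in human embryonic lung (HEL) cells seeded in 96-well trays. Targets were TK+ VZV (Oka, YS), TK- VZV (07/1, YS/R) and CMV (AD169, Davis). Value is the concentration that reduces plaque number by 50%. Cytotoxicity in HEL cells was taken as the concentration that reduces cell growth by 50%.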
# [11] = tested on: HEL; test: Tested for the inhibitory concentration required to reduce TK+ Varicella-Zoster virus (TK+ VZV) strain OKA plaque formation by 50%.; assay type: functional, cell-based; details: Homo sapiens
# [12] = tested on: HEL; test: Tested for the inhibitory concentration required to reduce TK+ Varicella-Zoster virus (TK+ VZV) strain YS plaque formation by 50%; assay type: functional, cell-based; details: Homo sapiens
# [13] = tested on: HEL; test: Tested for the inhibitory concentration required to reduce cytomegalovirus (CMV) strain AD-169 plaque formation by 50%.; assay type: functional, cell-based; details: Homo sapiens; method in brief: as §2
# [14] = tested on: HEL; test: Tested for the inhibitory concentration required to reduce cytomegalovirus (CMV) strain Davis plaque formation by 50%.; assay type: functional, cell-based; details: Homo sapiens; method in brief: as §2
# [15] = tested on: HEL; test: Tested for the inhibitory concentration required to reduce thymidine kinase deficient Varicella-Zoster virus (TK- VZV) strain 07/1 plaque formation by 50%.; assay type: functional, cell-based; details: Homo sapiens
# [16] = tested on: HEL; test: Tested for the inhibitory concentration required to reduce thymidine kinase deficient Varicella-Zoster virus (TK- VZV) strain YS/R plaque formation by 50%.; assay type: functional, cell-based; details: Homo sapiens
# [17] = tested on: E6SM; test: Tested for the minimum inhibitory concentration required to reduce herpes simplex virus type 2 (HSV-2) strain G induced cytopathogenicity by 50%; assay type: functional; details: Homo sapiens; method in brief: as §1
# [18] = tested on: E6SM; test: Tested for the minimum inhibitory concentration required to reduce herpes simplex virus type 1 (HSV-1) strain KOS induced cytopathogenicity by 50%; assay type: functional; details: Homo sapiens; method in brief: as §1
# [19] = tested on: E6SM; test: Tested for the minimum inhibitory concentration required to reduce vesicular stomatitis virus(VSV) induced cytopathogenicity by 50%; assay type: functional; details: Homo sapiens
# [20] = tested on: E6SM; test: Tested for the minimum inhibitory concentration required to reduce herpes simplex virus type 1 (TK/ TK+HSV-1) strain VMW-1837 induced cytopathogenicity by 50%; assay type: functional; details: Homo sapiens; method in brief: as §1
# [21] = tested on: E6SM; test: Tested for the minimum cytotoxic concentration required to cause a microscopically detectable alteration of normal cell morphology in human embryonic skin muscle (E6SM) fibroblast cell cultures; assay type: functional
# Method in brief: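 Cytotoxicity in human embryonic skin-muscle (E6SM) fibroblasts seeded in 96-well trays, scored microscopically as altered normal cell morphology. Tested up to 400 µg/mL.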
# [22] = tested on: E6SM; test: Tested for the minimum inhibitory concentration required to reduce thymidine kinase deficient herpes simplex virus type 1 (TK-HSV-1) strain B2006 induced cytopathogenicity by 50%; assay type: functional; details: Homo sapiens; method in brief: as §1
# [23] = tested on: HEL; test: Tested for the cytotoxic concentration, required to reduce cell growth by 50% in human embryonic lung (HEL) cells; assay type: functional; method in brief: as §2
# [24] = tested on: HEL; test: Tested for the inhibitory concentration required to reduce TK+ Varicella-Zoster virus (TK+VZV) strain OKA plaque formation by 50%; assay type: functional, cell-based; details: Homo sapiens; method in brief: as §2
# [25] = tested on: HEL; test: Tested for the inhibitory concentration required to reduce TK+ Varicella-Zoster virus (TK+VZV) strain YS plaque formation by 50%; assay type: functional, cell-based; details: Homo sapiens; method in brief: as §2
# [26] = tested on: HEL; test: Tested for the inhibitory concentration required to reduce cytomegalovirus (CMV) strain Davis plaque formation by 50%; assay type: functional, cell-based; details: Homo sapiens; method in brief: as §2
# [27] = tested on: HEL; test: Tested for the inhibitory concentration required to reduce thymidine kinase deficient Varicella-Zoster virus (TK-VZV) strain 07/1 plaque formation by 50%; assay type: functional, cell-based; details: Homo sapiens; method in brief: as §2
# [28] = tested on: HEL; test: Tested for the inhibitory concentration required to reduce thymidine kinase deficient Varicella-Zoster virus (TK-VZV) strain YS/R plaque formation by 50%; assay type: functional, cell-based; details: Homo sapiens; method in brief: as §2
# [29] = tested on: E6SM; test: Tested for the minimum inhibitory concentration required to reduce vaccinia virus(VV) induced cytopathogenicity by 50%; assay type: functional; details: Homo sapiens
# [30] = tested on: HEL; test: Tested for the inhibitory concentration required to reduce cytomegalovirus (CMV) strain AD-169 plaque formation by 50%; assay type: functional, cell-based; details: Homo sapiens; method in brief: as §2
# [31] = tested on: E6SM; test: Tested for the minimum inhibitory concentration required to reduce herpes simplex virus type 1 (TK- / TK+ HSV-1) strain VMW-1837 induced cytopathogenicity by 50%.; assay type: functional; details: Homo sapiens; method in brief: as §1
# [32] = tested on: E6SM; test: Tested for the minimum inhibitory concentration required to reduce vaccinia virus(VV) induced cytopathogenicity by 50%.; assay type: functional; details: Homo sapiens
Structure (SMILES),MIC [1] [µg/mL],MIC [2] [µg/mL],MIC [3] [µg/mL],MIC [4] [µg/mL],MIC [5] [µg/mL],MIC [6] [µg/mL],MCC [8] [µg/mL],MIC [9] [µg/mL],CC50 [10] [µg/mL],IC50 [11] [µg/mL],IC50 [12] [µg/mL],IC50 [13] [µg/mL],IC50 [14] [µg/mL],IC50 [15] [µg/mL],IC50 [16] [µg/mL],MIC [19] [µg/mL],MIC [31] [µg/mL],also measured
O=c1[nH]c(=O)n(C2COC(CO)C(O)C2)cc1F (configuration not stated),> 400,> 400,> 400,> 400,> 400,> 400,> 400,> 400,> 50,40,> 40,> 40,> 40,> 40,40,,,MIC [7]: 300 µg/mL
Nc1ncc2ncn(C3COC(CO)C(O)C3)c2n1 (configuration not stated),,,,,,,,,,,,,,,,> 200,,MIC [17]: 20 µg/mL; MIC [18]: 20 µg/mL; MIC [20]: 70 µg/mL; MCC [21]: > 400 µg/mL; MIC [22]: 150 µg/mL; CC50 [23]: 140 µg/mL; IC50 [24]: 60 µg/mL; IC50 [25]: 80 µg/mL; IC50 [26]: > 50 µg/mL; IC50 [27]: 90 µg/mL; IC50 [28]: 100 µg/mL; MIC [29]: > 200 µg/mL; IC50 [30]: > 50 µg/mL
Nc1nc(=O)n(C2COC(CO)C(O)C2)cc1Cl (configuration not stated),300,300,300,150,300,300,> 400,> 400,> 50,40,> 40,> 40,> 40,> 40,> 40,,300,
Nc1ncnc2c1ncn2C[C@@H](CO)OCP(=O)(O)O,0.07,0.02,0.1,0.2,0.2,2,> 400,1,,,,,,,,> 400,1,MIC [32]: 0.7 µg/mL
